Gli-Sufu block: Gli-Sufu pathway antagonists, primary screen, luciferase luminescence, Sufu-KO-LIGHT cells, uHTS; Sufu-KO-LIGHT fibroblasts, Gli luciferase reporter luminescence; inhibition, % at 5 µM; actives 0.74% (n = 340,000);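 active = inhibition above about 55%, limit read from the data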
CHOP inh: inhibitors of CHOP promoter induction, primary screen, cell-based, unfolded protein response, luciferase reporter | AID 2732, 2010 | actives 3.8% (n = 220,000) | CHO-K1 CHOP-promoter luciferase, tunicamycin-induced, 15-18 h | inhibition, % at 10 µM;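 active = compounds that reduced the stress-induced luciferase reporter signal by more than about 70% of percent inhibition, limit read from the data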
CHOP UPR activ: activators of apoptotic CHOP UPR arm, primary screen, cell-based, CHO-CHOP luciferase reporter, luminescence, uHTS. actives 0.34% (n = 330,000). UPR activation; percent of tunicamycin response over DMSO baseline. activation, % at 10 µM. AID 449763, 2010;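 active = at 10 µM dose, activation of 40% or more, normalized to positive control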
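Material: CHO-CHOP cells, stable luciferase reporter of PERK-eIF2a-CHOP signalling; quantity: 500 reporter cells seeded per well; buffer or medium: F12 medium containing 10% fetal bovine serum; compound: one dose, 10 µM in 0.5% DMSO; incubation: 6 h compound treatment, 37 °C; measured by: Steady-Glo luciferase luminescence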
697 NFkB inh: inhibitors of PMA/ionomycin-induced NF-kB reporter, 697 cells, primary screen, B-cell NF-kB inhibitor project, cell-based, luminescence, uHTS; 697 B-cell NF-kB luciferase reporter, 16 h; inhibition, % at 4 µM; actives 0.33% (n = 330,000); AID 435022, 2010; in the data active = inhibition above about 35%
UPR XBP1 act: activators of adaptive XBP1 UPR arm, primary screen, cell-based, CHO-XBP1 luciferase reporter, luminescence, uHTS. IRE1-XBP1 UPR activation; percent of tunicamycin response, DMSO as zero. actives 0.33% (n = 330,000). activation, % at 20 µM;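 active = versus positive control, 20 µM dose yields 30% or more activation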
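Material: CHO-XBP1 cells stably carrying IRE1-XBP1-driven luciferase reporter / Amount: 1000 cells per well / Compound: 20 µM, 1% DMSO / Times: 6 h treatment, 37 °C / Detection: luciferase luminescence / Measure: % activation of reporter signal versus tunicamycin and DMSO controls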
Jurkat NFkB inh: inhibitors of induced NF-kB luciferase reporter, primary screen, TCR NF-kB activation inhibitor project, cell-based, luminescence, uHTS | actives 0.53% (n = 330,000) | AID 435003, 2010 | inhibition, % at 4 µM | Jurkat, PMA/ionomycin-induced NF-kB luciferase reporter; in the data active = inhibition above about 50%
Gli antag conf: Gli-SUFU pathway antagonists, confirmation, single concentration, luciferase luminescence, Sufu-KO-LIGHT cells | shares compounds with Gli-Sufu block | Gli luciferase reporter | inhibition, % at 5 µM | actives 40% (n = 2,500);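 active = mean inhibition at 5 µM reaching about 45%, limit read from the data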
Gli cytotox: cytotoxicity in Sufu-KO-LIGHT cells, confirmation, cytotoxicity control for Gli-SUFU antagonist project, cell-based, ATP luminescence, single concentration | shares compounds with Gli-Sufu block | cytotoxicity, % at 5 µM | actives 32% (n = 2,500) | AID 651994, 2013;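 active = mean cytotoxicity at 5 µM above about 25%, limit read from the data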;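 also: cells exposed to compound overnight for roughly 16 to 18 hours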
Wnt3a cs: Wnt3a reporter signal inhibition, confirmation, counter-screen for Gli-SUFU antagonist project, Wnt-LIGHT cells, luminescence, single concentration; shares compounds with Gli-Sufu block; Wnt3a-driven luciferase reporter; inhibition, % at 6.25 µM; actives 20% (n = 2,500);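 active = mean inhibition above about 25%, limit read from the data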
Numbers stand for hits; - = inactive; . = not tested or not shown. Shown are actives, neighbours in structure and some others; about 3.9% of the full set was active somewhere.

SMILES	Gli-Sufu block	CHOP inh	CHOP UPR activ	697 NFkB inh	UPR XBP1 act	Jurkat NFkB inh	Gli antag conf	Gli cytotox	Wnt3a cs
COc1ccc(C(=O)NCc2nnc(SCC(=O)Nc3cc(Cl)ccc3OC)o2)cc1	-	.	-	-	-	-	.	.	.
O=C(COc1ccc2c3c(c(=O)oc2c1)CCCC3)NCCCN1CCOCC1	94	.	-	-	-	-	-	-	-
CCOC(=O)c1sc(NC(C)=O)cc1C	-	-	-	-	-	-	.	.	.
COc1cccc(CC(NC(C)=O)C(=O)NC2CCN(S(=O)(=O)c3ccc(NC(C)=O)cc3)CC2)c1OC (stereo not drawn)	-	.	-	-	-	-	.	.	.
O=C(NC1CCN(Cc2ccccc2)CC1)C1CCN(S(=O)(=O)c2cccc3nsnc23)CC1	59	-	-	-	-	-	-	29	-
CCCCOCCCNc1ncnc2c1[nH]c1ccccc12	81	85	-	-	-	-	82	27	-
CN1CCN(C(=O)c2cc3ccccc3[nH]2)CC1	-	.	-	-	-	-	-	-	-
CCc1c(C)nc2ncnn2c1N1CCN(S(=O)(=O)c2ccc(OC)cc2)CC1	60	-	-	-	-	-	47	26	-
COc1ccccc1CCC(=O)OCC(=O)Nc1ccc(C(N)=O)cc1	-	.	-	-	-	-	.	.	.
Cc1onc(-c2c(Cl)cccc2Cl)c1C(O)c1ccccc1 (stereo not drawn)	-	.	-	-	-	-	.	.	.
Cc1cc(C)c(C)c(S(=O)(=O)N2CCN(c3ncnc4ccccc34)CC2)c1C	-	.	-	-	-	-	70.8	-	-
COc1ccc(CC(=O)Nc2ccccc2C(=O)N2CCCC2)cc1	-	.	-	-	-	-	.	.	.
CCOC(=O)c1ccc(NC(=O)CN2C(=O)CN(C(C)=O)C2=S)cc1	-	.	-	-	-	-	.	.	.
COc1cc(OC)c(/C=N/NC(=O)COc2cccc3cccnc23)c(OC)c1	56	-	-	-	-	-	-	-	-
CCn1c(=NC(=O)CCS(=O)(=O)c2ccccc2)sc2cccc(OC)c21	70.3	.	-	-	-	-	71.3	27.9	-
CCN(CC(=O)Nc1c(F)cccc1F)C(=O)c1ccc(N2CCOCC2)c([N+](=O)[O-])c1	-	.	-	-	-	-	.	.	.
CSc1nc2c(c(C(F)(F)F)n1)CC(C)CC2 (stereo not drawn)	99	-	-	-	-	-	-	-	-
CCN(CC)C(=O)Cn1cnc2c1c(=O)n(C)c(=O)n2C	-	-	-	-	-	-	.	.	.
CCn1c(=NC(=O)c2ccc(S(=O)(=O)N3CCOCC3)cc2)sc2cccc(OC)c21	-	83.2	-	-	-	-	-	-	-
Cc1cccc(C(=O)OCC(=O)Nc2ccccc2C(=O)NC2CC2)c1	-	.	-	-	-	-	.	.	.
CCOC(=O)C(C(=O)Cc1ccccc1)c1ccccc1 (stereo not drawn)	-	.	.	.	.	.	.	.	.
COC(=O)c1c[nH]c2c1-c1cc(C(=O)OCc3ccccc3)n(S(=O)(=O)c3ccc(C)cc3)c1C(=O)C2=O	55	.	.	.	.	.	76	51	100
O=C(COC(=O)c1cc(Br)ccc1O)NC12CC3CC(CC(C3)C1)C2	-	.	-	-	-	-	.	.	.
O=c1cc(-c2ccc(Cl)cc2)oc(=O)[nH]1	-	-	-	-	-	-	.	.	.
CCOc1ccc2cc(C(=O)NCc3ccccc3)c(=N)oc2c1	-	.	-	-	-	-	-	-	-
SMILES	Gli-Sufu block	CHOP inh	CHOP UPR activ	697 NFkB inh	UPR XBP1 act	Jurkat NFkB inh	Gli antag conf	Gli cytotox	Wnt3a cs
Cc1ccccc1C(=O)Nc1sc(C)c(C)c1C(=O)c1ccccc1	-	-	-	-	-	-	.	.	.
CCCc1nc2oc3c(NCCN(C)C)ncnc3c2c2c1CCCC2	-	-	-	-	-	-	.	.	.
Cc1ccnc(OC(C(=O)O)C(OCc2ccccc2)(c2ccccc2)c2ccc(C(F)(F)F)cc2)n1 (stereo not drawn)	-	.	-	-	-	-	.	.	.
Cc1oc(/N=C/c2ccc(Cl)cc2)c(C#N)c1C	71	-	-	-	-	-	-	-	-
COC(=O)N/N=C/c1cn(Cc2ccccc2Cl)c2ccccc12	-	-	-	-	-	-	.	.	.
O=C(CN1C(=O)c2ccccc2S1(=O)=O)c1cccc(Br)c1	67.0	.	-	-	-	-	74.2	-	84.8
OC1CNc2c(ccc3ccccc23)C1 (stereo not drawn)	-	.	.	.	.	.	.	.	.
Cc1nc2ccccn2c1C(=O)NNS(=O)(=O)c1ccc(C(C)(C)C)cc1	-	-	-	-	-	-	47.8	27.3	-
CC(Sc1nnc(Nc2ccccc2F)s1)C(=O)NC1CC1 (stereo not drawn)	-	.	-	-	-	-	.	.	.
COc1ccc(OCC(=O)NC2CCCN(Cc3ccc(Cl)cc3)C2)cc1 (stereo not drawn)	-	.	-	-	-	-	-	-	-
CN1CCN(C(=O)CCc2nnc3ccc(N4CCC5(CC4)OCCO5)nn23)CC1	-	.	-	-	-	-	.	.	.
Cc1cc(C)n(S(=O)(=O)c2ccccc2[N+](=O)[O-])n1	-	.	-	-	-	-	.	.	.
COc1ccc(COC(=O)N/N=C(\C)CC(=O)Nc2c(C)cc(C)cc2C)cc1	99	-	-	-	-	-	-	-	-
CCCCc1ccc(NS(=O)(=O)c2cccc(C(=O)N3CCNC(=O)C3)c2)cc1	-	.	-	-	-	-	.	.	.
COc1ccccc1NCC(=O)n1nc(C)cc1C	-	-	-	-	-	-	-	-	-
